From ChEMBL document CHEMBL1142380, “Synthesis, in vitro characterization, and radiolabeling of reboxetine analogs as potential PET radioligands for imaging the norepinephrine transporter” (Bioorg Med Chem, 2008)

Key:
Homo sapiens [1] = species: Homo sapiens; test: Selectivity ratio of Ki for human SERT to Ki for human NET
[2] = target: Sodium-dependent dopamine transporter (Homo sapiens, UniProt Q01959); test: Displacement of [125I]RTI-55 from human DAT expressed in HEK-293 cells
Homo sapiens [3] = species: Homo sapiens; test: Selectivity ratio of Ki for human DAT to Ki for human NET
[4] = target: Sodium-dependent serotonin transporter (Homo sapiens, UniProt P31645); test: Displacement of [3H]citalopram from human SERT expressed in HEK293 cells; assay type: cell-based
Procedure, shortened: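 Membranes from HEK-293 cells stably expressing hSERT, 30–70 µg protein, with [3H]citalopram. Buffer: 53 mM Tris, 126 mM NaCl, 5.3 mM KCl, pH 7.9. Incubated 2 h at room temperature. Competitor tested at 12 concentrations, 10^-13 to 10^-5 M, in triplicate. Ended by cold-buffer vacuum filtration on 0.3% PEI-soaked GF/B filters. Ki given as geometric mean of ≥3 separate assays.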

[5] = target: Sodium-dependent noradrenaline transporter (Homo sapiens, UniProt P23975); test: Displacement of [3H]nisoxetine from human NET expressed in HEK293 cells; assay type: cell-based
Procedure, shortened: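 Membranes from HEK-293 cells stably expressing hNET (grown in DMEM, 10% FBS, Geneticin), 30–70 µg protein per tube, with [3H]nisoxetine. Buffer: 53 mM Tris, 320 mM NaCl, 5.3 mM KCl, pH 7.4 at 4 °C. Incubated 4 h at 4 °C. Competitor tested at 12 concentrations, 10^-13 to 10^-5 M, in triplicate. Filtered on PEI-soaked GF/B filters. Ki given as geometric mean of ≥3 assays.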

Sequence of Sodium-dependent dopamine transporter (Q01959 whole entry): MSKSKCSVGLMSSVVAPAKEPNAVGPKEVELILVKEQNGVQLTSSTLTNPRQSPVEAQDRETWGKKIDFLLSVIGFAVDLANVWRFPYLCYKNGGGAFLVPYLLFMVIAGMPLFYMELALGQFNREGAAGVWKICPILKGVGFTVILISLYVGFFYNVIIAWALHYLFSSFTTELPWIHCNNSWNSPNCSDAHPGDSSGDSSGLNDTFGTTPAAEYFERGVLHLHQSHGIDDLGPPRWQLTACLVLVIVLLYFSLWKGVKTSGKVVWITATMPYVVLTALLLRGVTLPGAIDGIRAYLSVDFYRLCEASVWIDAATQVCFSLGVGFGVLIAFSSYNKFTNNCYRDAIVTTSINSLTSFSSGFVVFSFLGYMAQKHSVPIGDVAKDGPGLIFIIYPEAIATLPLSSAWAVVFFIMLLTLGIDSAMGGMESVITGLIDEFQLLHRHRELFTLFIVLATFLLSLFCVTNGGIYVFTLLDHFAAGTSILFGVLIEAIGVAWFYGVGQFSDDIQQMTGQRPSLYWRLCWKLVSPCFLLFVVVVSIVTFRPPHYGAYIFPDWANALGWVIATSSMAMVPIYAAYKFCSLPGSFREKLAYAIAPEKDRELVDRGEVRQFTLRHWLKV
Sequence of Sodium-dependent serotonin transporter (P31645 whole entry): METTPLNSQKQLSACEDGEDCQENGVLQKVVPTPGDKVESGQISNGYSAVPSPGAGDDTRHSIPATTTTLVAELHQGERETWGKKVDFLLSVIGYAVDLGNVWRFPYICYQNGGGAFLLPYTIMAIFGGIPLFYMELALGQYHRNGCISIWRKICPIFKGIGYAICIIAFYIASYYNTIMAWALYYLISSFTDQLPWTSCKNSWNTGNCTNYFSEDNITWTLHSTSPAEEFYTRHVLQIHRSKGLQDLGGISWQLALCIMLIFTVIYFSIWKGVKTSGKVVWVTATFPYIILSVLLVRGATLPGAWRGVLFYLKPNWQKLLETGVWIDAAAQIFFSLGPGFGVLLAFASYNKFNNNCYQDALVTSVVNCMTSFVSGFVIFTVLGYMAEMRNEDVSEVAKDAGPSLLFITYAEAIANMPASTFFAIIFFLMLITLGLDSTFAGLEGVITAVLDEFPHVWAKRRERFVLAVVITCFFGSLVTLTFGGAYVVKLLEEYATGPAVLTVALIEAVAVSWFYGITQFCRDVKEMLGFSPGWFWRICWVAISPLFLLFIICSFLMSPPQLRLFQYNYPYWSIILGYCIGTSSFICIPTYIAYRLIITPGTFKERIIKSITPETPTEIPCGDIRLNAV
Sequence of Sodium-dependent noradrenaline transporter (P23975 whole entry): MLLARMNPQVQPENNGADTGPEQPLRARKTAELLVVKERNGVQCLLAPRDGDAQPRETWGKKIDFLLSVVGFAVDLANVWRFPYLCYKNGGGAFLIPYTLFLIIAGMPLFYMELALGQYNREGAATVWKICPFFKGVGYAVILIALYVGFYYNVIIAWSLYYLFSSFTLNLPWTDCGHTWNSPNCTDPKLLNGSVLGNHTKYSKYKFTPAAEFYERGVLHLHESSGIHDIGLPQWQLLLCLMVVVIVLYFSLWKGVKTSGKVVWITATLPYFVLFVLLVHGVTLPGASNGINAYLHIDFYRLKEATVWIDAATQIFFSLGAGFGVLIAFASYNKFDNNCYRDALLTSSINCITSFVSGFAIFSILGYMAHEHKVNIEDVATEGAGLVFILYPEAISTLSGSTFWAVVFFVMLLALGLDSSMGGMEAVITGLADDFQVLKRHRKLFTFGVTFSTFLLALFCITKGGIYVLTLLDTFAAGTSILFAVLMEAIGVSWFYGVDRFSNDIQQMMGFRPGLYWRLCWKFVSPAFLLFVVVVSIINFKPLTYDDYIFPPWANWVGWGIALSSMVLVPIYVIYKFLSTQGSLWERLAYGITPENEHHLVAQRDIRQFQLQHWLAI

Row | Structure (SMILES) | Ratio Ki (Homo sapiens [1]) | Ki [2] [nM] | Ratio Ki (Homo sapiens [3]) | Ki [4] [nM] | Ki [5] [nM]
1 | COC(=O)c1ccccc1S[C@@H](c1ccccc1)[C@@H]1CNCCO1 | 369 | > 30000 | > 20000 | 498 | 1.35
2 | FCCCOc1ccccc1S[C@@H](c1ccccc1)[C@@H]1CNCCO1 | 100 | > 9000 | > 7000 | 121 | 1.21
3 | COc1ccccc1O[C@@H](c1ccccc1)[C@@H]1CNCCO1 | 195 | > 10000 | > 10000 | 185 | 0.95
4 | FCCOc1ccccc1S[C@@H](c1ccccc1)[C@@H]1CNCCO1 | 733 | > 10000 | > 10000 | 733 | 1

Second part, the molecule after the results:

Row | Ratio Ki (Homo sapiens [1]) | Ki [2] [nM] | Ratio Ki (Homo sapiens [3]) | Ki [4] [nM] | Ki [5] [nM] | Structure (SMILES)
5 | 44 | > 6000 | > 3000 | 90.9 | 2.06 | CSc1ccccc1O[C@@H](c1ccccc1)[C@@H]1CNCCO1
6 | 13 | > 4000 | > 4000 | 9.69 | 0.76 | COc1ccccc1S[C@@H](c1ccccc1)[C@@H]1CNCCO1
7 | 465 | > 3000 | > 2000 | 614 | 1.32 | COC(=O)c1ccccc1O[C@@H](c1ccccc1)[C@@H]1CNCCO1
